The source of these data is ChEMBL document CHEMBL3785023, “Development and Pharmacological Characterization of Selective Blockers of 2-Arachidonoyl Glycerol Degradation with Efficacy in Rodent Models of Multiple Sclerosis and Pain” (J Med Chem, 2016).

Each structure is given as a SMILES string. Calls of active or inactive are those of the source.

Data set [1] relates to Heart. Put plainly: Cardiotoxicity in Langendorff-perfused Sprague-Dawley rat heart assessed as time duration of cardiac cycle length at 0.01 uM by ECG analysis (reference value: 238.38 +/- 9.23 milliseconds). The data set is classed as toxicity, tissue-based.
Data set [2] relates to Heart. The data set can be described thus: Cardiotoxicity in Langendorff-perfused Sprague-Dawley rat heart assessed as intraventricular conduction time at 0.1 uM by ECG analysis (reference value: 14.26 +/- 0.71 milliseconds). The data set is classed as toxicity, tissue-based, Cardiac ventricle.
Data set [3] concerns Mus musculus. The data set can be described thus: Toxicity in C57BL/6J mouse assessed as changes in locomotor activity at 3 mg/kg, ip. Format: organism-based. The settings on record: in vivo.
For data set [4], the system named is Mus musculus. The data set can be described thus: Toxicity in CD-1 mouse assessed as changes in normal pain threshold at 3 to 10 mg/kg, po measured up to 60 mins by hot plate test. The data set is classed as organism-based. The settings on record: in vivo, 1 h. In general terms: Thermal pain tests record how soon the animal reacts.
The target in data set [5] is T1, Monoglyceride lipase (Rattus norvegicus, UniProt Q8R431).
T1 sequence (Q8R431 whole entry): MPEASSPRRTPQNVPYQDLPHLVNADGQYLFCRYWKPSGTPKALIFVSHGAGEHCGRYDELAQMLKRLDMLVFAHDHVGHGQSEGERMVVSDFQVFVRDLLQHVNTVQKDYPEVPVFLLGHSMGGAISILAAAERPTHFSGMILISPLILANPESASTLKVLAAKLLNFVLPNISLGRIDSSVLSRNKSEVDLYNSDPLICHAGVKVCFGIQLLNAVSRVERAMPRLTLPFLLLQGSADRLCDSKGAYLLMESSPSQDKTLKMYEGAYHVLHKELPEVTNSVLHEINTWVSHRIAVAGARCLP
The data set can be described thus: Inhibition of MAGL in rat brain membranes preincubated for 20 mins followed by fluorophosphonate-rhodamine addition measured after 30 mins by competitive affinity based proteomic profiling assay. Format: cell membranes, Membrane. In short, it runs like this:
(§1)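 Rat brain membranes (1 mg/mL) preincubated with 1–1000 nM inhibitor or DMSO for 20 min at 37 °C. FP-rhodamine then added and incubated a further 30 min at 37 °C. Samples run on SDS-PAGE and serine hydrolase bands quantified by in-gel fluorescence.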

In data set [6] the test system is Heart. Put plainly: Cardiotoxicity in Langendorff-perfused Sprague-Dawley rat heart assessed as corrected time duration of action potential at 0.001 uM by ECG analysis (reference value: 155.26 +/- 2.96 milliseconds). Format: toxicity, tissue-based.
Data set [7] deals with T2, Monoglyceride lipase (Homo sapiens, UniProt Q99685).
T2 sequence (Q99685 whole entry): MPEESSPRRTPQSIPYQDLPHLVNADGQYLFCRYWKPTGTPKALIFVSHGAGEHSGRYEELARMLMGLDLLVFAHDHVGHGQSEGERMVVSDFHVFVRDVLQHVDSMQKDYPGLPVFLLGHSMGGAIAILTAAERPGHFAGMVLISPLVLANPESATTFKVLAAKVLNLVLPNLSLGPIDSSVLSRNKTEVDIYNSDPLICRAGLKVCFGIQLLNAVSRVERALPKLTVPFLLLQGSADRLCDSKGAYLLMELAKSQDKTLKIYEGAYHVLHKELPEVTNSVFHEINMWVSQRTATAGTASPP
Put plainly: Inhibition of recombinant C-terminal His6-tagged human MAGL expressed in Escherichia coli using 2-arachidonoyl-[3H]-glycerol as substrate incubated for 20 mins by scintillation counting method.

For data set [8], the system named is Heart. Put plainly: Cardiotoxicity in Langendorff-perfused Sprague-Dawley rat heart assessed as atrioventricular conduction time at 1 uM by ECG analysis (reference value: 45.62 +/- 4.49 milliseconds). Format: toxicity, tissue-based.
Data set [9] deals with Heart. Put plainly: Cardiotoxicity in Langendorff-perfused Sprague-Dawley rat heart assessed as time duration of action potential at 0.1 uM by ECG analysis (reference value: 75.65 +/- 0.87 milliseconds). Format: toxicity, tissue-based.
Data set [10] deals with Heart. The data set can be described thus: Cardiotoxicity in Langendorff-perfused Sprague-Dawley rat heart assessed as atrioventricular conduction time at 0.01 uM by ECG analysis (reference value: 45.62 +/- 4.49 milliseconds). The data set is classed as toxicity, tissue-based.
Data set [11] deals with Mus musculus. The data set can be described thus: Toxicity in CD-1 mouse assessed as 2-AG level in spinal cord at 0.3 mg/kg, ip by LC-MS analysis (reference value: 6.4 +/- 0.4 pmol/g). Format: organism-based. Particulars: in vivo. The gist of the method:
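Male CD-1 mice received 0.3 mg/kg i.p. in 0.5% DMSO/saline, with formalin (1.25%, 30 µL) injected into the dorsal hind paw. Paw skin or spinal cord was taken at 5 min post-dose. Tissue was homogenized in CHCl3/MeOH/50 mM Tris-HCl (2:1:1) containing d5-2-AG, extracted with chloroform and analysed by LC-MS. n = 4; ANOVA with Bonferroni test.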

Data set [12] has as its system Heart. The data set can be described thus: Cardiotoxicity in Langendorff-perfused Sprague-Dawley rat heart assessed as heart rate at 0.01 uM by ECG analysis (reference value: 252.78 +/- 9.28 bpm). The data set is classed as toxicity, tissue-based.
Data set [13] concerns Mus musculus. The data set can be described thus: Antinociceptive activity in CD-1 mouse assessed as inhibition of formalin-induced late phase pain response at 0.1 to 0.3 mg/kg, ip dosed 10 mins before formalin injection measured every 5 mins for 60 mins in presence of CB2 antagonist/inverse agonist AM630. The data set is classed as functional, organism-based. In short, it runs like this:
(§2)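 Male CD-1 mice, n = 6 per group, injected with formalin (1.25% in saline, 30 μL) into the dorsal hind paw. Inhibitor (0.1 or 0.3 mg/kg i.p. in 0.5% DMSO/saline) given 10 min before formalin. Where used, AM251 or AM630 (1 mg/kg i.p.) given 10 min before the inhibitor. Time spent lifting, licking, shaking or flinching the injected paw recorded every 5 min over 60 min.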

In data set [14] the target is T3, Monoacylglycerol lipase ABHD6 (Rattus norvegicus) (UniProt Q5XI64).
T3 sequence (whole entry): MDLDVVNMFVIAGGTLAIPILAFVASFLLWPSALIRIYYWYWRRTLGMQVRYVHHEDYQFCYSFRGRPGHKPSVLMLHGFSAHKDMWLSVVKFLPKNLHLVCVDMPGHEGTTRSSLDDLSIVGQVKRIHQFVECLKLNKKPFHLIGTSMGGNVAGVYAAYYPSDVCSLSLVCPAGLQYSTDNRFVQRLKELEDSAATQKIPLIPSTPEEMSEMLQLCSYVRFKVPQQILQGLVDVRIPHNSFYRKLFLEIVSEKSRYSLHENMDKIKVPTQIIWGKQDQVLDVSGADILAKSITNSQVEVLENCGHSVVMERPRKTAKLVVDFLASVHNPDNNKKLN
The data set can be described thus: Inhibition of ABHD6 in rat brain membranes up to 500 nM preincubated for 20 mins followed by fluorophosphonate-rhodamine addition measured after 30 mins by competitive affinity based proteomic profiling assay. The data set is classed as cell membranes. The settings on record: Membrane. The gist of the method:
as §1

For data set [15], the system named is Mus musculus. The data set can be described thus: Analgesic activity in CD-1 mouse model of oxaliplatin-induced neuropathic pain assessed as reversal of lowering of threshold to cold stimuli at 10 mg/kg, po coadministered with oxaliplatin for 14 days measured 24 hrs post last dose by cold plate test. The data set is classed as functional, organism-based.
For data set [16], the system named is Mus musculus. Put plainly: Antinociceptive activity in CD-1 mouse assessed as inhibition of formalin-induced pain response at 0.1 to 0.3 mg/kg, ip dosed 10 mins before formalin injection measured during late phase. The data set is classed as functional, organism-based. In short, it runs like this: as §2
The test system of data set [17] is Mus musculus. The data set can be described thus: Reduction of IBA1 positive cells in white matter anterior fasciculus of experimental autoimmune encephalomyelitis C57BL/6J mouse spinal cord at 3 mg/kg, ip by immunofluorescence assay. The data set is classed as functional, organism-based. The gist of the method:
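Female C57BL/6J mice immunized with MOG35-55 received 3 mg/kg i.p. daily. Spinal cord white matter (anterior fasciculus) was stained for Iba1, with DAPI nuclear counterstain. Iba1-positive cells were counted per optic field. One-way ANOVA with Bonferroni test.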

For the compound `O=C1[C@H](c2ccc(F)cc2)[C@@H](c2ccc3c(c2)OCO3)N1C1CCN(C(=O)n2cncn2)CC1` (racemic) [listing 1 of 2 here], the Time with Heart [1] was found to be 236.8 ms; in the data set with Heart [2], 13.75 ms; with Heart [6], 157.13 ms; in the data set with Heart [8] it was 46.67 ms; in the data set with Heart [9] it was 75.36 ms; in the data set on Heart [10] it was 46.46 ms. For the same compound, the Activity entry in the data set on Mus musculus [3] is on record as “Non-toxic”; in the data set with Mus musculus [4] it was “Non-toxic”; in the data set on Mus musculus [11], 9.7 pmol/g; in the data set with Heart [12] it was 254.18 bpm. In addition, the IC50 – broadly, the concentration at which inhibition is half-maximal – on Monoglyceride lipase [5] was found to be 10 nM; on Monoglyceride lipase [7], 7.4 nM.
On to `O=C1[C@H](c2ccc(F)cc2)[C@@H](c2ccc3c(c2)OCO3)N1C1CCN(C(=O)n2cncn2)CC1` (racemic) [listing 2 of 2 here], for which the inhibition entry (in the data set on Mus musculus [13]; in [14]) was “inactive” throughout. Besides, the outcome with Mus musculus [15] and with Mus musculus [17] was Active. Moreover, in the data set on Mus musculus [16], the inhibition result is “Active”.
